Measurements: ChEMBL document CHEMBL3397016, “SAR-studies of γ-secretase modulators with PPARγ-agonistic and 5-lipoxygenase-inhibitory activity for Alzheimer's disease” (Bioorg Med Chem Lett, 2015)
Active and inactive are the calls of the source. The calls are words filed in the database; no cut-off is given here.

How the values were obtained:
Prostaglandin E synthase = biological target: T1, Prostaglandin E synthase (Homo sapiens, UniProt O14684); test: Inhibition of mPGES-1-mediated PGE2 formation in interleukin-1beta-stimulated human A549 microsomal membranes preincubated for 15 mins before PGH2 addition by RP-HPLC analysis
T1 sequence (O14684 whole entry): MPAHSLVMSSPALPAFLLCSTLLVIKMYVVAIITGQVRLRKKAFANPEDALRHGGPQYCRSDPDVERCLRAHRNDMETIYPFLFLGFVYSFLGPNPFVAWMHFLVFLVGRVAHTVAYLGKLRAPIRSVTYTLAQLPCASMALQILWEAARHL

[1] = biological target: T2, Prostaglandin G/H synthase 2 (Homo sapiens, UniProt P35354); test: Inhibition of human recombinant COX2-mediated 12-HHT formation preincubated for 5 mins before arachidonic acid addition by HPLC analysis
T2 sequence (P35354 whole entry): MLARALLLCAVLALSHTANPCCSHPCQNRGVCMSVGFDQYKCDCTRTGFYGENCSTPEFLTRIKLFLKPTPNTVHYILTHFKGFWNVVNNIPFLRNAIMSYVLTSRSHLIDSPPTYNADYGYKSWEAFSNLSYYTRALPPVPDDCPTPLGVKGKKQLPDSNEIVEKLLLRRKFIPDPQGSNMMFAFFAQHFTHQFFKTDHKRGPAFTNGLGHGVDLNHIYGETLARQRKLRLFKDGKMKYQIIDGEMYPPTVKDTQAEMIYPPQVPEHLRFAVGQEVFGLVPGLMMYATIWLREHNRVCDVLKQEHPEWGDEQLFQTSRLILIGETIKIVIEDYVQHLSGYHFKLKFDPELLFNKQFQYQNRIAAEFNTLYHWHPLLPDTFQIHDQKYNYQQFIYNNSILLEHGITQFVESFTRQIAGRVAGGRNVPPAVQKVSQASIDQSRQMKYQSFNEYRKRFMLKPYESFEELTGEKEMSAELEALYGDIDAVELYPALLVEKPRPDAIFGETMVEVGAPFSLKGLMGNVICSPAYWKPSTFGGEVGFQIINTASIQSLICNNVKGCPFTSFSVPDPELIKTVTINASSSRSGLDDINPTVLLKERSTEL
Summary of the method: (§1)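 Cell-free enzyme assays. Data given either as IC50 or as remaining enzyme activity at 10 µM test concentration.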

[2] = biological target: T3, Prostaglandin G/H synthase 1 (Ovis aries) (UniProt P05979); test: Inhibition of ovine COX1-mediated 12-HHT formation assessed as remaining activity at 10 uM preincubated for 5 mins before arachidonic acid addition by HPLC analysis; summary of the method: as §1
T3 sequence (whole entry): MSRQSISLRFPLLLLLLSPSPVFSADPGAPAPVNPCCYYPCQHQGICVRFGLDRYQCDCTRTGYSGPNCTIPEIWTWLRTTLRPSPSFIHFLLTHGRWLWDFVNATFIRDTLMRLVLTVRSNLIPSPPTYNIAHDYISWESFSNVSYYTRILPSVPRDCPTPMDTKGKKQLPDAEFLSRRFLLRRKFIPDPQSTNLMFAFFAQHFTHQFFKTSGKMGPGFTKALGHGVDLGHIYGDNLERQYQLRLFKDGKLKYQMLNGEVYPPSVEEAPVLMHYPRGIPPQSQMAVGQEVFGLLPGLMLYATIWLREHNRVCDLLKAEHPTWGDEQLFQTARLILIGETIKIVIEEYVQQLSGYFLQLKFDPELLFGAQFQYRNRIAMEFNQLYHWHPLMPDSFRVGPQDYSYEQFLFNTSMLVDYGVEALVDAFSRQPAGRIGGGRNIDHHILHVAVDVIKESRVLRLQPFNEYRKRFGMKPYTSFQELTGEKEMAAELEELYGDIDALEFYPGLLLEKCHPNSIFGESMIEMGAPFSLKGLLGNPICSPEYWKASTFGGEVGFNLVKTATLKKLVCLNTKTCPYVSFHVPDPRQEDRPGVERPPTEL

[3] = biological target: T4, Prostaglandin G/H synthase 2 (Homo sapiens) (UniProt P35354); test: Inhibition of human recombinant COX2-mediated 12-HHT formation assessed as remaining activity at 10 uM preincubated for 5 mins before arachidonic acid addition by HPLC analysis; summary of the method: as §1
T4 sequence (whole entry): T2 sequence (P35354 whole entry)

[4] = biological target: T5, Polyunsaturated fatty acid 5-lipoxygenase (Homo sapiens, UniProt P09917); test: Inhibition of 5-LO in human PMNL assessed as reduction in 5-LO product formation pre-incubated for 15 mins before addition of arachidonic acid substrate by HPLC analysis
T5 sequence (P09917 whole entry): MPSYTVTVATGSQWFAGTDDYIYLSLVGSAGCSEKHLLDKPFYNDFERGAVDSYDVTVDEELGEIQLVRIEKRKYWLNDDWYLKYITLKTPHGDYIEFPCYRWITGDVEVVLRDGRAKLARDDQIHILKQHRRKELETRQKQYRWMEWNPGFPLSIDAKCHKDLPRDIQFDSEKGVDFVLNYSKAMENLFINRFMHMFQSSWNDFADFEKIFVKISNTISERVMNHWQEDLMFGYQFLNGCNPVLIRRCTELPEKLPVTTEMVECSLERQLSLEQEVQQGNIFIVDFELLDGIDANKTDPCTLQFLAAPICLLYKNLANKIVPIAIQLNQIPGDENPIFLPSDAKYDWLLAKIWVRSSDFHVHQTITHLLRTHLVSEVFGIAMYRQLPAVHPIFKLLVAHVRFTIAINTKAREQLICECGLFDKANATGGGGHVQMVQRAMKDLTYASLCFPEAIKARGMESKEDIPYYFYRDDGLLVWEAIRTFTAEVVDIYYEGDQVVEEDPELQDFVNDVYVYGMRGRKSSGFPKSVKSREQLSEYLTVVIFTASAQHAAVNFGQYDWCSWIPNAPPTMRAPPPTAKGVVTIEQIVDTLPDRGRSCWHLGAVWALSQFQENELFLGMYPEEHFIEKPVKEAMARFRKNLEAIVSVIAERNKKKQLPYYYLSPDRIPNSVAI

Presenilin-1 [5] = biological target: T6, Presenilin-1 (Homo sapiens, UniProt P49768); test: Inhibition of wild-type human presenilin-1 stably overexpressed in CHO cells co-expressing wild-type human amyloid precursor protein assessed as inhibition of amyloid beta 42 formation after 24 hrs by ELISA; assay type: cell-based
[6] = biological target: T7, Prostaglandin G/H synthase 1 (Ovis aries, UniProt P05979); test: Inhibition of ovine COX1-mediated 12-HHT formation preincubated for 5 mins before arachidonic acid addition by HPLC analysis; summary of the method: as §1
T7 sequence (P05979 whole entry): T3 sequence (whole entry)

[7] = biological target: T8, Peroxisome proliferator-activated receptor gamma (Homo sapiens) (UniProt P37231); test: Activation of human PPARgamma ligand binding domain expressed in COS7 cells by dual luciferase reporter gene assay relative to 1 uM pioglitazone; assay type: cell-based; details: COS-7
T8 sequence (whole entry): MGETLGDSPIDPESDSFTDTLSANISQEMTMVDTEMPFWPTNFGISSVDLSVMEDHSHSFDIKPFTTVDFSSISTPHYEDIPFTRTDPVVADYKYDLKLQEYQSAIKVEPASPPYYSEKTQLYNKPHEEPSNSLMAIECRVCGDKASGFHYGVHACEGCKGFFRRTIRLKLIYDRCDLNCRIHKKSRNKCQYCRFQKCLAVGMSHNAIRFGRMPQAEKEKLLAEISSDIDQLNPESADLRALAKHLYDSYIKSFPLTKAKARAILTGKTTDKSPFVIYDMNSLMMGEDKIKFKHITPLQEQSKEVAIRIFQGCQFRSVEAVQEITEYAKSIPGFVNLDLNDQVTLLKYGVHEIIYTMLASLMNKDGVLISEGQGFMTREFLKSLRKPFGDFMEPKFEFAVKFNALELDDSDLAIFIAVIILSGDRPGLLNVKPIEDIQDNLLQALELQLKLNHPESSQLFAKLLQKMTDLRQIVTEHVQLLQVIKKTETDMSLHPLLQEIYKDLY

Presenilin-1 [8] = biological target: T6, Presenilin-1; test: Activation of wild-type human presenilin-1 stably overexpressed in CHO cells co-expressing wild-type human amyloid precursor protein assessed as amyloid beta 38 formation after 24 hrs by ELISA; assay type: cell-based
[9] = biological target: T9, Peroxisome proliferator-activated receptor gamma (Homo sapiens, UniProt P37231); test: Activation of human PPARgamma ligand binding domain expressed in COS7 cells by dual luciferase reporter gene assay; assay type: cell-based, COS-7
T9 sequence (P37231 whole entry): T8 sequence (whole entry)

[10] = biological target: T8, Peroxisome proliferator-activated receptor gamma (Homo sapiens); test: Activation of human PPARgamma ligand binding domain expressed in COS7 cells at 10 uM by dual luciferase reporter gene assay; assay type: cell-based; details: COS-7
[11] = Cytotoxicity against CHO cells assessed as cell viability up to 30 uM after 24 hrs by alamar blue assay; assay type: cell-based, Cricetulus griseus; details: chinese hamster, read-out: Activity
[12] = biological target: Neurogenic locus notch homolog protein 1 (Homo sapiens, UniProt P46531); test: Inhibition of NOTCH-1 signaling (unknown origin) expressed in CHO cells at 5 to 50 uM after 24 hrs by dual luciferase reporter gene assay; assay type: cell-based
Neurogenic locus notch homolog protein 1, sequence (P46531 whole entry): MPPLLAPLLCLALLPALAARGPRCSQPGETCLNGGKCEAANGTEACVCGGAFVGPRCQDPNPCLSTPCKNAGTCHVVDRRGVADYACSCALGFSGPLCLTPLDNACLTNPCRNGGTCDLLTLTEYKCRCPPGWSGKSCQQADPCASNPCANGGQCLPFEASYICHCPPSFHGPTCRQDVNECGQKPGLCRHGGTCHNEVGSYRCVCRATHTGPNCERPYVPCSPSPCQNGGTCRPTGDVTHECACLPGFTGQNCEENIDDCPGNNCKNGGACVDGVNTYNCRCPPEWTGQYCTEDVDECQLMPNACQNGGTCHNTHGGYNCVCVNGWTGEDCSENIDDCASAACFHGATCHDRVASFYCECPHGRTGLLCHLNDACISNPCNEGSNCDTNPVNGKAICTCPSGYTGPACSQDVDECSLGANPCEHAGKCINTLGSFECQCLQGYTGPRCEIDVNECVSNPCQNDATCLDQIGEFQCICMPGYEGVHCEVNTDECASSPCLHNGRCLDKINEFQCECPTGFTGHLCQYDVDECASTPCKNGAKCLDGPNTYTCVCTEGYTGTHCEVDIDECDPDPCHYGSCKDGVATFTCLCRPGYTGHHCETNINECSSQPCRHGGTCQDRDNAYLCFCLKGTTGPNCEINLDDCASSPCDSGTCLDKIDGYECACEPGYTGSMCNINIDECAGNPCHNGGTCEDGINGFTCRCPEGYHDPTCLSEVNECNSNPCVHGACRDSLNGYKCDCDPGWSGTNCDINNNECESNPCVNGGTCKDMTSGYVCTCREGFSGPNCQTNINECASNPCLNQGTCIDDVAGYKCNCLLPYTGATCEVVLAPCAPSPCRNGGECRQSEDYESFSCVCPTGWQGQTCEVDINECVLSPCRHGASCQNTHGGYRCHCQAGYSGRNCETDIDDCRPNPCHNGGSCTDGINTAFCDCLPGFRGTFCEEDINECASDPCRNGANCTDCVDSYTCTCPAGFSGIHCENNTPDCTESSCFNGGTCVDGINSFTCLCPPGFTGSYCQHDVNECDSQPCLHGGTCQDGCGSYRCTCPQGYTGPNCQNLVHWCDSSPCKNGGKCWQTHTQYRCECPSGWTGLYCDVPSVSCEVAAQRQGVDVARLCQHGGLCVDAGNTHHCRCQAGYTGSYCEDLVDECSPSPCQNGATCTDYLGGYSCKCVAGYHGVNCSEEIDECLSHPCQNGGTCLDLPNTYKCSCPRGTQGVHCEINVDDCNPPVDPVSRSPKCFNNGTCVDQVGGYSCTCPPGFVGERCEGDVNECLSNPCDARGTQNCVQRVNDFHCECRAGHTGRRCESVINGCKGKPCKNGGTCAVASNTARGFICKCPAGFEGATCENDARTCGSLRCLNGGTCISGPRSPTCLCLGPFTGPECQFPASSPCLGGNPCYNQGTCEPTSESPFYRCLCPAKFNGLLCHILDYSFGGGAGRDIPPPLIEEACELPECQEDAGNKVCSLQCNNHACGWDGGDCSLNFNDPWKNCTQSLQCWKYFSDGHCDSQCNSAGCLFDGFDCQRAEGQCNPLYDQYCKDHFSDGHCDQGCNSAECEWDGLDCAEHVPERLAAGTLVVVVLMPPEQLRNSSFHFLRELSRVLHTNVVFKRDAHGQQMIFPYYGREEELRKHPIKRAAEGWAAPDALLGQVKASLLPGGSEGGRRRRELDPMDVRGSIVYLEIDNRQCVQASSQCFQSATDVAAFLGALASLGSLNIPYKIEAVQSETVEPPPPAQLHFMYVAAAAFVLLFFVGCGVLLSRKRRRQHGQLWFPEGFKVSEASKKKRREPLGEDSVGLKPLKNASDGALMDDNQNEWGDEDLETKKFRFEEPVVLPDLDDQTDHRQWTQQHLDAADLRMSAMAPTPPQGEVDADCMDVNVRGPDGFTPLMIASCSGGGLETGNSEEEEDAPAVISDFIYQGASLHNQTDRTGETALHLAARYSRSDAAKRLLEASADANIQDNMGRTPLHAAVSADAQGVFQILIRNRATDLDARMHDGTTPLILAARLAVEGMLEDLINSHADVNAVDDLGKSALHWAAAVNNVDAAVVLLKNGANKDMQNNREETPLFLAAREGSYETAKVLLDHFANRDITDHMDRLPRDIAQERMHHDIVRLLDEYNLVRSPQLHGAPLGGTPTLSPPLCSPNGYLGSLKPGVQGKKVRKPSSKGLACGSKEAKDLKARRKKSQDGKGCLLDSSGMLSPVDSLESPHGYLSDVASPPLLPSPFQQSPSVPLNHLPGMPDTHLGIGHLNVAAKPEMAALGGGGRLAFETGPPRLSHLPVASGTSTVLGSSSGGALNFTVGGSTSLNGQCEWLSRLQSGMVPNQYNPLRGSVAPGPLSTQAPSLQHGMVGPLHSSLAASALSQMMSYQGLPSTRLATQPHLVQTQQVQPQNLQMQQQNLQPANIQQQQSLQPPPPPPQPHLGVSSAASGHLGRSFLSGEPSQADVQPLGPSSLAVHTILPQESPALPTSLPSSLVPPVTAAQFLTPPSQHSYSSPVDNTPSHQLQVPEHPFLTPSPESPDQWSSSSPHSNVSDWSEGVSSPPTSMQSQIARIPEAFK
Summary of the method: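 Dual luciferase Notch reporter read-out in CHO cells. Test compounds were run at 5–50 µM. The γ-secretase inhibitor LY-411575 was run at 0.5 µM as the reference treatment.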

Structure (SMILES) | IC50 (Prostaglandin E synthase) | IC50 [1] | Activity [2] | Activity [3] | IC50 ([4]; read-out: IC50) | IC50 (Presenilin-1 [5]) | IC50 [6] | max activation [7] | EC50 (Presenilin-1 [8]) | EC50 ([9]; read-out: EC50) | EC50 ([9]; cos-7) | Activity [10] | inhibition (INH) [12] | IC50 [4] | viability at 24 h [11]
CCCC/C(=C\c1cc(OCc2ccc(OCCN3CCOCC3)cc2)ccc1OCc1ccc(C(F)(F)F)cc1)C(=O)O | 8.7 µM | > 10 µM | 91.3% | 95% | 0.9 µM | 2.2 µM | > 10 µM | 66% | 0.97 µM | 3.77 µM | – | – | – | – | –
CCCC/C(=C\c1cc(OCc2ccc(Oc3ccccn3)cc2)ccc1OCc1ccc(C(F)(F)F)cc1)C(=O)O | 10 µM | > 10 µM | 75.7% | 91.1% | 0.2 µM | 5 µM | > 10 µM | – | 4.5 µM | – | Not Active | – | – | – | –
CCCC/C(=C\c1cc(-c2ccccc2)ccc1OCc1ccc(C(F)(F)F)cc1)C(=O)O | – | – | – | – | 5.7 µM | 11.9 µM | – | – | 12 µM | – | – | 26% | – | – | –
CCCC/C(=C\c1cc(OCc2cc(C(F)(F)F)cc(C(F)(F)F)c2)ccc1OCc1ccc(C(F)(F)F)cc1)C(=O)O | > 10 µM | > 10 µM | 62.4% | 77.3% | 0.3 µM | 0.79 µM | > 10 µM | 103% | 1 µM | 4.64 µM | – | – | – | – | > 50%
CCCC/C(=C\c1cc(OCC(c2ccccc2)c2ccccc2)ccc1OCc1ccc(C(F)(F)F)cc1)C(=O)O | > 10 µM | > 10 µM | 61.1% | 79.5% | 0.25 µM | 11.4 µM | > 10 µM | 97% | 11.2 µM | 1.26 µM | – | – | – | – | –
CCCC/C(=C\c1cc(OCc2csc(-c3ccc(C(F)(F)F)cc3)n2)ccc1OCc1ccc(C(F)(F)F)cc1)C(=O)O | > 10 µM | > 10 µM | 73.5% | 84.4% | 0.9 µM | 2.3 µM | > 10 µM | inactive | 10.7 µM | – | Not Active | – | – | – | –
CCCC/C(=C\c1cc(O)ccc1OCc1ccc(C(F)(F)F)cc1)C(=O)O | – | – | – | – | – | > 40 µM | – | – | > 40 µM | – | – | 48% | – | Not Active | –
CCCC/C(=C\c1cc(OCc2ccc(F)cc2)ccc1OCc1ccc(C(F)(F)F)cc1)C(=O)O | 4.9 µM | > 10 µM | 78.4% | 84.2% | 0.5 µM | 7 µM | > 10 µM | 76% | 13.8 µM | 5.17 µM | – | – | – | – | –
CCCC/C(=C\c1cc(OCC2CCC(C(F)(F)F)CC2)ccc1OCc1ccc(C(F)(F)F)cc1)C(=O)O (stereo unspecified) | 2.5 µM | > 10 µM | 58% | 75.3% | 1.7 µM | 1 µM | > 10 µM | 158% | 1.1 µM | 2.16 µM | – | – | Not Active | – | > 50%

Further lines, with some results ahead:

IC50 (Prostaglandin E synthase) | IC50 [1] | Activity [2] | Activity [3] | IC50 ([4]; read-out: IC50) | IC50 (Presenilin-1 [5]) | IC50 [6] | max activation [7] | EC50 (Presenilin-1 [8]) | EC50 ([9]; read-out: EC50) | EC50 ([9]; cos-7) | Activity [10] | inhibition (INH) [12] | IC50 [4] | Structure (SMILES) | viability at 24 h [11]
3 µM | > 10 µM | 69% | 84.2% | 0.2 µM | 0.63 µM | > 10 µM | – | 1.17 µM | – | – | 17% | Not Active | – | CCCC/C(=C\c1cc(OCc2ccc3nc(C(F)(F)F)cc(OC)c3c2)ccc1OCc1ccc(C(F)(F)F)cc1)C(=O)O | > 50%
> 10 µM | > 10 µM | – | – | – | 1.2 µM | > 10 µM | – | 1.1 µM | – | – | – | – | – | CCCC/C(=C\c1cc(OCc2ccc(C(F)(F)F)cc2)ccc1OCc1ccc(C(F)(F)F)cc1)C(=O)O | –
1.6 µM | > 10 µM | 59.4% | 73.3% | 0.3 µM | 2 µM | > 10 µM | 56% | 3.2 µM | 2.11 µM | – | – | – | – | CCCC/C(=C\c1cc(OCc2ccc(Cl)c(Cl)c2)ccc1OCc1ccc(C(F)(F)F)cc1)C(=O)O | –
5 µM | > 10 µM | 69.5% | 77.7% | 0.75 µM | 4.1 µM | > 10 µM | 56% | 2.5 µM | 12.9 µM | – | – | – | – | CCCC/C(=C\c1cc(OC/C=C/c2ccccc2)ccc1OCc1ccc(C(F)(F)F)cc1)C(=O)O | –
5.6 µM | > 10 µM | 86.6% | 84.8% | 0.55 µM | 19.3 µM | > 10 µM | 108% | 14.1 µM | 11.7 µM | – | – | – | – | CCCC/C(=C\c1cc(OCc2ccccc2)ccc1OCc1ccc(C(F)(F)F)cc1)C(=O)O | –
